{"source": "ChEMBL document CHEMBL1122798", "about": "“Trypanocidal 1,3-arylene diketone bis(guanylhydrazone)s. Structure-activity relationships among substituted and heterocyclic analogues” (1984)", "assay_type_in_all_cases": "functional", "key": {"Mus musculus [1]": {"tested_on": "Mus musculus", "test": "Compound was tested for Trypanocidal Activity in mice at 4 mg/kg; 20/30"}, "Mus musculus [2]": {"tested_on": "Mus musculus", "test": "Compound was tested for Trypanocidal Activity in mice at 1.0 mg/kg; 0/10"}, "Mus musculus [3]": {"tested_on": "Mus musculus", "test": "Compound was tested for Trypanocidal Activity in mice at 40 mg/kg; toxic deaths; 1/5"}, "Mus musculus [4]": {"tested_on": "Mus musculus", "test": "Compound was tested for Trypanocidal Activity in mice at 60 mg/kg; 0/5"}, "Mus musculus [5]": {"tested_on": "Mus musculus", "test": "Compound was tested for Trypanocidal Activity in mice at 25 mg/kg; 10/10"}, "Mus musculus [6]": {"tested_on": "Mus musculus", "test": "Compound was tested for Trypanocidal Activity in mice at 15 mg/kg; 10/10"}, "Mus musculus [7]": {"organism": "Mus musculus", "test": "Effective dose against Trypanosoma brucei infection in mice", "how_it_was_run": "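Female Swiss-Webster mice (20–25 g) were infected ip with 5×10^4 T. brucei EATRO 110 organisms in fresh mouse blood diluted with minimum essential medium. Groups of 5 or 10 received a single ip dose in normal saline (solution or milled suspension, 20 μL/g) 6 h post-infection. Deaths within 72 h were scored as toxic. Survivors aparasitemic at 28 days (tail-blood wet films, phase contrast) counted as cures. ED50 was computed by Bliss/Litchfield–Wilcoxon, excluding toxic dosages.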"}, "Mus musculus [8]": {"tested_on": "Mus musculus", "test": "Compound was tested for Trypanocidal Activity in mice at 6 mg/kg; 26/30"}, "Mus musculus [9]": {"tested_on": "Mus musculus", "test": "Compound was tested for Trypanocidal Activity in mice at 2.5 mg/kg; 21/35"}, "Mus musculus [10]": {"tested_on": "Mus musculus", "test": "Compound was tested for Trypanocidal Activity in mice at 1.5 mg/kg; 2/25"}, "Mus musculus [11]": {"tested_on": "Mus musculus", "test": "Compound was tested for Trypanocidal Activity in mice at 10 mg/kg; 19/20"}, "Mus musculus [12]": {"tested_on": "Mus musculus", "test": "Compound was tested for Trypanocidal Activity in mice at 40 mg/kg; 0/5"}, "Mus musculus [13]": {"tested_on": "Mus musculus", "test": "Compound was tested for Trypanocidal Activity in mice at 15 mg/kg; 0/5"}, "Mus musculus [14]": {"tested_on": "Mus musculus", "test": "Compound was tested for Trypanocidal Activity in mice at 100 mg/kg; 0/5"}, "Mus musculus [15]": {"tested_on": "Mus musculus", "test": "Compound was tested ffor Trypanocidal Activity in mice at 500 mg/kg; 0/5"}, "Mus musculus [16]": {"tested_on": "Mus musculus", "test": "Compound was tested for Trypanocidal Activity in mice at 15 mg/kg; 4/15"}, "Mus musculus [17]": {"tested_on": "Mus musculus", "test": "Compound was tested for Trypanocidal Activity in mice at 25 mg/kg; 10/15"}, "Mus musculus [18]": {"tested_on": "Mus musculus", "test": "Compound was tested for Trypanocidal Activity in mice at 40 mg/kg; 5/5"}, "Mus musculus [19]": {"tested_on": "Mus musculus", "test": "Compound was tested for Trypanocidal Activity in mice at 10 mg/kg; 0/5"}, "Mus musculus [20]": {"tested_on": "Mus musculus", "test": "Compound was tested for Trypanocidal Activity in mice at 6 mg/kg; 9/10"}, "Mus musculus [21]": {"tested_on": "Mus musculus", "test": "Compound was tested for Trypanocidal Activity in mice at 10 mg/kg; 10/10"}, "Mus musculus [22]": {"tested_on": "Mus musculus", "test": "Compound was tested for Trypanocidal Activity in mice at 1.5 mg/kg; 3/30"}, "Mus musculus [23]": {"tested_on": "Mus musculus", "test": "Compound was tested for Trypanocidal Activity in mice at 25 mg/kg; toxic deaths; 8/10"}, "Mus musculus [24]": {"tested_on": "Mus musculus", "test": "Compound was tested for Trypanocidal Activity in mice at 2.5 mg/kg; 15/30"}, "Mus musculus [25]": {"tested_on": "Mus musculus", "test": "Compound was tested for Trypanocidal Activity in mice at 15 mg/kg; 9/10"}, "Mus musculus [26]": {"tested_on": "Mus musculus", "test": "Compound was tested for Trypanocidal Activity in mice at 4 mg/kg; 22/30"}}}
{"smiles": "C/C(=N\\NC(=N)N)c1cc(N)cc(/C(C)=N/NC(=N)N)c1.Cl", "values": [{"measurement": "Cures/total", "setting": "Mus musculus [1]", "value": 20}, {"measurement": "Cures/total", "setting": "Mus musculus [2]", "value": 0}, {"measurement": "Cures/total", "setting": "Mus musculus [3]", "value": 1}, {"measurement": "Cures/total", "setting": "Mus musculus [4]", "value": 0}, {"measurement": "Cures/total", "setting": "Mus musculus [5]", "value": 10}, {"measurement": "Mice cured (number)", "setting": "Mus musculus [6]", "value": 10}, {"measurement": "ED50", "setting": "Mus musculus [7]", "value": 2.8, "unit": "mg/kg"}, {"measurement": "Cures/total", "setting": "Mus musculus [8]", "value": 26}, {"measurement": "Cures/total", "setting": "Mus musculus [9]", "value": 21}, {"measurement": "Cures/total", "setting": "Mus musculus [10]", "value": 2}, {"measurement": "Cures/total", "setting": "Mus musculus [11]", "value": 19}]}
{"smiles": "C/C(=N\\NC(=N)N)c1cc(/C(C)=N/NC(=N)N)c(O)cc1O.Cl", "values": [{"measurement": "Cures/total", "setting": "Mus musculus [12]", "value": 0}, {"measurement": "Cures/total", "setting": "Mus musculus [13]", "value": 0}, {"measurement": "Cures/total", "setting": "Mus musculus [14]", "value": 0}, {"measurement": "Cures/total", "setting": "Mus musculus [15]", "value": 0}]}
{"smiles": "C/C(=N\\NC(=N)N)c1ccc([N+](=O)[O-])c(/C(C)=N/NC(=N)N)c1.Cl", "values": [{"measurement": "Cures/total", "setting": "Mus musculus [16]", "value": 4}, {"measurement": "Cures/total", "setting": "Mus musculus [4]", "value": 0}, {"measurement": "Cures/total", "setting": "Mus musculus [17]", "value": 10}, {"measurement": "ED50", "setting": "Mus musculus [7]", "value": 20, "unit": "mg/kg"}, {"measurement": "Cures/total", "setting": "Mus musculus [18]", "value": 5}, {"measurement": "Cures/total", "setting": "Mus musculus [19]", "value": 0}]}
{"smiles": "CC(=O)Nc1cc(/C(C)=N/NC(=N)N)cc(/C(C)=N/NC(=N)N)c1.Cl", "values": [{"measurement": "Cures/total", "setting": "Mus musculus [20]", "value": 9}, {"measurement": "Cures/total", "setting": "Mus musculus [12]", "value": 0}, {"measurement": "Cures/total", "setting": "Mus musculus [2]", "value": 0}, {"measurement": "Cures/total", "setting": "Mus musculus [21]", "value": 10}, {"measurement": "Cures/total", "setting": "Mus musculus [22]", "value": 3}, {"measurement": "Cures/total", "setting": "Mus musculus [23]", "value": 8}, {"measurement": "Cures/total", "setting": "Mus musculus [24]", "value": 15}, {"measurement": "Cures/total", "setting": "Mus musculus [25]", "value": 9}, {"measurement": "Cures/total", "setting": "Mus musculus [26]", "value": 22}]}
